RGS4 pot = RGS4 potentiators or activators, primary screen, cell-based, HEK293 M3R inducible RGS4, calcium flux. carbachol calcium flux Fluo4; active compounds read low. B-score at 10 µM. actives 0.92% (n = 310,000). AID 463111, 2010;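 active = B-score of the integrated calcium signal more than 4 SD below the library mean, with starting fluorescence not abnormally high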;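 note: negative B-score means reduced calcium response which marks RGS4 activation or potentiation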
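System: HEK293 FlpIn-TREx cells, stable M3R, doxycycline-inducible RGS4. Timing: overnight RGS4 induction, 30 min dye load 37 °C, 20 min compound RT. Also added: carbachol, ECmax concentration. Measured by: Fluo4 fluorescence kinetic imaging of calcium. Evaluation: integrated calcium ratio converted to B score.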
MrgX1 antagonist = antagonists of human MrgX1 receptor, primary screen, HEK293 cells, Fluo-4 calcium flux; AID 588676, 2011; BAM8-22 antagonism; active compounds read low; Mas-related G-protein coupled receptor member X1 (Homo sapiens), Q96LB2; B-score at 10 µM; actives 1.3% (n = 310,000);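 active = calcium-response B-score plate-corrected more than 3 library SD below zero, starting fluorescence within 5 deviations, no agonist response on first addition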;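 note: peak minus trough fluorescence over baseline after final BAM8-22 challenge near maximal dose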
Target sequence (Q96LB2 whole entry, looked up): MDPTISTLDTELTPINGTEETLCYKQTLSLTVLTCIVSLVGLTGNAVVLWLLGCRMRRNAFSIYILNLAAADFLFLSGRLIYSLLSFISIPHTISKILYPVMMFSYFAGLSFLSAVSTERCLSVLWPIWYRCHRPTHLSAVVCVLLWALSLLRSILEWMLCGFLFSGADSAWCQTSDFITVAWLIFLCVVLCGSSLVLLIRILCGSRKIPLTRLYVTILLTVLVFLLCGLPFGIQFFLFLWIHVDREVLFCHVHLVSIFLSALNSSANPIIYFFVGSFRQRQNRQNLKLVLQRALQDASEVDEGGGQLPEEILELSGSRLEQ
MrgX1 ag = agonists of human MrgX1 receptor, primary screen, HEK293 cells, Fluo-4 calcium flux. Mas-related G-protein coupled receptor member X1 (Homo sapiens), Q96LB2. Fluo-4 calcium fluorescence, agonist mode; active compounds read high. B-score at 10 µM. actives 0.44% (n = 310,000). AID 588627, 2011;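 active = calcium response B-score plate-corrected fluorescence ratio at least 3 library SD, with starting fluorescence B-score inside 5 SD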
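Material – MrgX1-expressing HEK293 cells · Input – 15,000 cells seeded per well · Dosing – compound as first of three additions · Times – overnight seeding, then 1 h dark dye loading · Measured by – kinetic Fluo-4 NW fluorescence of intracellular calcium · Read-out – B-scored fluorescence response ratio · Benchmarks – positive and negative control wells on each plate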
RGS4 inh = RGS4 inhibitors, primary screen, cell-based, HEK293 M3R inducible RGS4, calcium flux; Regulator of G-protein signaling 4 (Homo sapiens), P49798; Fluo-4 calcium flux; active compounds read high; triggered by carbachol at its EC20; B-score at 10 µM; actives 0.45% (n = 310,000); AID 463165, 2010;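 active = B-score, a plate-corrected calcium signal, over three deviations above library mean, with baseline fluorescence within five deviations of library mean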;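 note: RGS4 expression induced by doxycycline in cells with stable M3 receptor; B-score is computed from the integrated fluorescence ratio over baseline after carbachol; higher B-score means a larger calcium signal and so more RGS4 inhibition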
Target sequence (P49798 whole entry, looked up): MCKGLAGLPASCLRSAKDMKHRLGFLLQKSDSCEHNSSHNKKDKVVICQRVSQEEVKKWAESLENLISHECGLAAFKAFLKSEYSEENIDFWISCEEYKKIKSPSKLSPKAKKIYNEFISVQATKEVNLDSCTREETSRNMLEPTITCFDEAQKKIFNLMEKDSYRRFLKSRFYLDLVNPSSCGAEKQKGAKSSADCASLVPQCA
MrgX1 allo act = positive allosteric modulators of MrgX1, primary screen, HEK293 cells, Fluo-4 calcium flux; actives 0.63% (n = 310,000); FDSS; active compounds read high; B-score at 10 µM;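 active = plate-corrected calcium response at least 3 library SD above typical, normal starting fluorescence, not activating the receptor alone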;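 note: compound read alongside a low EC10 to EC30 dose of BAM8-22 agonist; peak minus trough fluorescence over baseline measured at the second addition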
MrgX1 antag conf = MrgX1 receptor antagonists, duplicate retest, confirmation, HEK293 cells, Fluo-4 calcium flux. AID 602420, 2012. remaining BAM8-22 calcium response % of control (active compounds read low), % at 10 µM. BAM8-22 calcium flux; active compounds read low. shares compounds with MrgX1 antagonist. actives 19% (n = 2,300);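 active = remaining agonist calcium response no higher than 100% minus 3 SD of agonist-only control wells, with starting fluorescence near control levels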;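 note: agonist BAM8-22 given at a near maximal EC90 to ECmax level; peak minus minimum fluorescence divided by baseline after agonist addition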
HEK293 Ca flux = nonspecific calcium signal in parental HEK293, confirmation, counter-screen for MrgX1 antagonist project, parental HEK293 cells, Fluo-4 calcium flux. shares compounds with MrgX1 antagonist. Fluo-4 calcium fluorescence, FDSS. fluorescence ratio F(max-min)/F0 at 10 µM. actives 2% (n = 4,000);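 active = duplicate-averaged calcium fluorescence ratio at least three times the standard deviation of buffer wells, a nonspecific response in parental cells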
HEK293 Ca counter = calcium response in parental HEK293 cells, primary screen, counter-screen for MrgX1 allosteric activator project, cell-based, Fluo-4 calcium flux, duplicate. shares compounds with MrgX1 antagonist. Fluo-4 fluorescence ratio; active compounds read high. fluorescence ratio F(max-min)/F0 at 10 µM. actives 0.4% (n = 4,000). AID 624114, 2012;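 active = calcium fluorescence ratio, averaged over duplicates, at least 3 SD of the buffer-well ratio, meaning a nonspecific response in receptor-free cells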;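 note: untransfected parental HEK293 lacking MrgX1 used as counterscreen for MrgX1 allosteric activators; fluorescence change taken during the second addition on a kinetic imager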
HEK293 Ca cntr2 = calcium response in parental HEK293 cells, primary screen, counter-screen for MrgX1 agonist project, cell-based, Fluo-4 calcium flux, duplicate, agonist mode; shares compounds with MrgX1 antagonist; Fluo-4 calcium fluorescence (FDSS); active compounds read high; fluorescence ratio F(max-min)/F0 at 10 µM; actives 8.7% (n = 4,000); AID 624115, 2012;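 active = calcium fluorescence ratio at least three times the spread of buffer wells, meaning a non-specific response in parental cells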
Large screens that a line does not name were inactive (follow-up assays come after a bar, where shown). This is a sample that favours compounds with a hit; in the whole collection about 3.5% have one here.

Cc1ccccc1NC(=O)C1CCCN(S(=O)(=O)c2cnc[nH]2)C1 (stereo not given)	none
CC(=O)NC1C(=O)N(CCN2CCOCC2)c2ccc(F)cc21 (stereo not given)	MrgX1 antagonist -5.35 | MrgX1 antag conf 60.5% | HEK293 Ca flux inactive | HEK293 Ca counter inactive | HEK293 Ca cntr2 inactive
CCOC(=O)c1cnc(-n2nc(C)cc2C)nc1NC1CCCCC1	MrgX1 antagonist -4.9 | MrgX1 antag conf 67% | HEK293 Ca flux inactive | HEK293 Ca counter inactive | HEK293 Ca cntr2 inactive
O=C(NCCNc1ccc([N+](=O)[O-])cc1)c1cccs1	none
COc1ccc(NC(=O)c2ccc(NS(=O)(=O)c3c(C)noc3C)cc2)cc1OC	none
COc1ccc(-n2ncc(C(C)NS(=O)(=O)c3cc(F)ccc3C)c2C)cc1 (stereo not given)	none
Cn1c(SCCC#N)nnc1-c1ccc(F)cc1	none
O=C(NCCCCNC(=O)c1cccnc1Cl)c1cccnc1Cl	MrgX1 antagonist -4.8 | MrgX1 antag conf inactive | HEK293 Ca flux inactive | HEK293 Ca counter inactive | HEK293 Ca cntr2 inactive
CC(C)(C)OC(=O)N1CCC[C@H]1C(=O)Nc1ccc(S(=O)(=O)C(F)F)cc1	none
CC1CN(Cc2cc(=O)oc3cc(O)ccc23)CC(C)O1 (stereo not given)	none
CCOC(=O)c1sc(NC(=S)NC(=O)c2cccc(Cl)c2)c(C(=O)OCC)c1C	MrgX1 antagonist -4.87 | MrgX1 antag conf inactive | HEK293 Ca flux inactive | HEK293 Ca counter inactive | HEK293 Ca cntr2 inactive
COCCC(=O)N1CCC(n2nccc2NC(=O)CCc2ccccc2)CC1	none
CCOC(=O)/C(C#N)=C1\CCCN1CC(N)=S	none
Cc1ccc2nc(NC(=O)C3CC3C)sc2c1 (stereo not given)	none
Cc1ccc2nc(SCC(=O)N3CCC(Cc4ccccc4)CC3)nc(=O)n2c1	none
Cc1cc(C(=O)CSc2nnc(Cc3ccccc3)o2)c(C)n1Cc1ccc2c(c1)OCO2	MrgX1 antagonist -7.5 | MrgX1 antag conf inactive | HEK293 Ca flux inactive | HEK293 Ca counter inactive | HEK293 Ca cntr2 inactive
CC(=O)NC1C(=O)N(CCN2CCOCC2)c2ccc(Cl)cc21 (stereo not given)	MrgX1 antagonist -8.71 | MrgX1 antag conf inactive | HEK293 Ca flux inactive | HEK293 Ca counter inactive | HEK293 Ca cntr2 inactive
CC(C)Oc1ccc(C(=O)NCc2ccco2)cc1	MrgX1 antagonist -5.91 | MrgX1 antag conf inactive | HEK293 Ca flux inactive | HEK293 Ca counter inactive | HEK293 Ca cntr2 inactive
Cc1ccc2nsnc2c1S(=O)(=O)N1CCN(Cc2ccc3c(c2)OCO3)CC1	MrgX1 antagonist -7.49 | MrgX1 antag conf inactive | HEK293 Ca flux inactive | HEK293 Ca counter inactive | HEK293 Ca cntr2 inactive
Cc1ccc(-c2csc(N/N=C/c3ccco3)n2)cc1	none
CN(C)CCN(C(=O)c1ccc(S(=O)(=O)N(C)C)cc1)c1nc2cc3c(cc2s1)OCCO3	none
CCOc1ccc(C2C(C#N)=C(N)Oc3cc(O)ccc32)cc1OCC (stereo not given)	none
O=C(Cn1ncc2c3ccccc3n(Cc3ccc(Cl)cc3)c2c1=O)NCCCN1CCCC1=O	none
CCC(CC)C(=O)Nc1cccc(C(=O)Nc2ccc3c(c2)OCO3)c1	MrgX1 antagonist -6 | MrgX1 antag conf inactive | HEK293 Ca flux inactive | HEK293 Ca counter inactive | HEK293 Ca cntr2 inactive
Cc1ccnc(SCC(=O)c2ccc([N+](=O)[O-])cc2)n1	none
O=C(COc1ccccc1)OCC(=O)N1CCCc2ccccc21	MrgX1 antagonist -6.15 | MrgX1 antag conf inactive | HEK293 Ca flux inactive | HEK293 Ca counter inactive | HEK293 Ca cntr2 inactive
Brc1ccc2nc(-c3c[nH]c4ccccc34)cn2c1	MrgX1 antagonist -5.4 | MrgX1 antag conf inactive | HEK293 Ca flux inactive | HEK293 Ca counter inactive | HEK293 Ca cntr2 inactive
O=C1N(Cc2ccccc2)c2ccc(Cl)cc2C12OCCO2	none
CC(C)(C)NC(=O)c1cccc(NC(=O)c2ccc3c(c2)C(=O)N(C(C)(C)C)C3=O)c1	RGS4 pot -7.1, MrgX1 antagonist -11 | MrgX1 antag conf 79% | HEK293 Ca flux inactive | HEK293 Ca counter inactive | HEK293 Ca cntr2 inactive
COc1ccc2o/c(=N/NC(=S)Nc3ccccc3)c(C(N)=O)cc2c1	none (no result: MrgX1 antagonist, MrgX1 ag, MrgX1 allo act)
Cc1ccccc1C(=O)N1CCC(C(=O)N(CC(C)C)c2c(N)n(Cc3ccccc3)c(=O)[nH]c2=O)CC1	none
CCS(=O)(=O)C1=NN2C(=N)/C(=C\c3ccc(OC(=O)c4ccco4)c(OC)c3)C(=O)N=C2S1	none
Nc1nc(Cl)cc(NCCc2ccc(O)cc2)n1	MrgX1 antagonist -5.83 | MrgX1 antag conf inactive | HEK293 Ca flux inactive | HEK293 Ca counter inactive | HEK293 Ca cntr2 inactive
Cc1ccc2nc(SCC(=O)O)nc(C)c2c1	none
Cn1c2ccc(F)cc2c2nnc(SCCN3CCCCC3)nc21	none (no result: MrgX1 antagonist, MrgX1 ag, MrgX1 allo act)
Cc1cccc(OCC(=O)Nc2ccc(CN3CCOCC3)cc2)c1C	MrgX1 antagonist -6.7 | MrgX1 antag conf inactive | HEK293 Ca flux inactive | HEK293 Ca counter inactive | HEK293 Ca cntr2 inactive
CCOc1ccc(OCCN2C(=O)NC3(CCCc4ccccc43)C2=O)cc1 (stereo not given)	MrgX1 antagonist -5.47 | MrgX1 antag conf inactive | HEK293 Ca flux inactive | HEK293 Ca counter inactive | HEK293 Ca cntr2 inactive
N#CC1=C(N)Oc2cc3c(cc2C1c1ccc(Cl)cc1)OCO3 (stereo not given)	MrgX1 antagonist -7.9 | MrgX1 antag conf inactive | HEK293 Ca flux inactive | HEK293 Ca counter inactive | HEK293 Ca cntr2 inactive

Source: PubChem
